{"data": "Measured values from different studies", "TEC": "Tyrosine-protein kinase Tec (TEC, Homo sapiens, UniProt P42680)", "TEC phosphorylated": "Tyrosine-protein kinase Tec, phosphorylated (TEC, Homo sapiens, UniProt P42680)", "note": "Lines come from different studies, so protocols differ."}
{"SMILES": "O=C1Nc2ccc(Cl)cc2C1=Cc1cc(Cl)c(O)c(Cl)c1", "target": "TEC", "observed": "cell-free assay", "concentration": "0.5 µM", "measurement": "remaining signal", "result": "109%"}
{"SMILES": "C[C@@H]1CN(c2cc(-c3nn(C)c4ccc(OC5(C)CC5)cc34)ncn2)C[C@H](C)O1", "target": "TEC", "observed": "cell-free assay", "method": "competition with immobilised ligand", "concentration": "1 µM", "measurement": "remaining binding", "result": "100%"}
{"SMILES": "CC(C)(C)c1nc(-c2cccc(NS(=O)(=O)c3c(F)cccc3F)c2F)c(-c2ccnc(N)n2)s1", "target": "TEC", "observed": "enzyme activity", "mode": "inhibitor", "method": "radiometric", "concentration": "1 µM", "measurement": "remaining activity", "result": "87%"}
{"SMILES": "Cc1cnc(NC2CCOCC2)nc1-n1cnc(C(=O)NC(CN)c2cc(F)cc(Cl)c2)c1 (centres unmarked)", "target": "TEC phosphorylated", "observed": "enzyme activity", "mode": "inhibitor", "method": "radiometric", "concentration": "1 µM", "measurement": "remaining activity", "result": "102%"}
{"SMILES": "O=C1NC(=O)c2cc(Nc3ccc(F)cc3)c(Nc3ccc(F)cc3)cc21", "target": "TEC", "observed": "cell-free assay", "concentration": "0.5 µM", "measurement": "remaining signal", "result": "102%"}
{"SMILES": "CCOc1cc(-c2nncn2C)ccc1Nc1ncc2cc(C)nc(NCC(C)(C)C)c2n1", "target": "TEC", "observed": "cell-free assay", "method": "TR-FRET", "concentration": "1 µM", "measurement": "inhibition", "result": "≤ 15%"}
{"SMILES": "COc1cc(Cl)c(C(=O)N[C@@H](CN[C@H]2CC[C@@H](N)CC2)Cc2ccc(C#N)cc2)cc1-c1ccc(CN[C@H](C)c2ccc(C)cc2)o1", "target": "TEC phosphorylated", "observed": "enzyme activity", "mode": "inhibitor", "concentration": "1 µM", "measurement": "remaining activity", "result": "90%"}
{"SMILES": "CC(C)(O)[C@H]1CC[C@H](Nc2ccc3ncc(-c4cccc(C(F)(F)F)c4)n3n2)CC1", "target": "TEC", "observed": "enzyme activity", "mode": "inhibitor", "concentration": "1 µM", "measurement": "remaining activity", "result": "104%"}
{"SMILES": "CCN(CC)c1ccc(C2=NNC(=O)CC2C)cc1[N+](=O)[O-] (centres unmarked)", "target": "TEC phosphorylated", "observed": "enzyme activity", "mode": "inhibitor", "concentration": "10 µM", "measurement": "remaining activity", "result": "64%"}
{"SMILES": "CN1CC(Oc2cnc(C#N)cc2-c2ccn3nc(NC(=O)C4CC4)cc3c2)C1", "target": "TEC phosphorylated", "observed": "enzyme activity", "mode": "inhibitor", "concentration": "1 µM", "measurement": "inhibition", "result": "25%"}
{"SMILES": "Nc1c(C(=O)NCc2ccc(C(=O)NCCCC3CCCCC3)cc2)cnn1-c1ccccc1", "target": "TEC", "observed": "cell-free assay", "method": "competition with immobilised ligand", "concentration": "0.1 µM", "measurement": "remaining binding", "result": "100%"}
{"SMILES": "Oc1cccc(-c2nc(N3CCOCC3)c3oc4ncccc4c3n2)c1", "target": "TEC", "observed": "cell-free assay", "concentration": "0.5 µM", "measurement": "remaining signal", "result": "113%"}
{"SMILES": "CC(=O)N1CCC(c2ccc(C(=O)NC3=NCCN3)cc2C(F)(F)F)CC1", "target": "TEC", "observed": "binding", "method": "competition with immobilised ligand", "concentration": "1 µM", "measurement": "remaining binding", "result": "100%"}
{"SMILES": "Nc1ncnc2occ(-c3ccc(NC(=O)Nc4cc(C(F)(F)F)ccc4F)cc3)c12", "target": "TEC", "observed": "cell-free assay", "mode": "inhibitor", "concentration": "20 µM", "measurement": "remaining signal", "result": "53%"}
{"SMILES": "CC(=O)N1CCC(c2ccc(C(=O)NC(=N)N)cc2C(F)(F)F)CC1", "target": "TEC", "observed": "binding", "method": "competition with immobilised ligand", "concentration": "1 µM", "measurement": "remaining binding", "result": "100%"}
{"SMILES": "Cc1sc(C(=O)NC2COC2)cc1-n1cc(NC(=O)Nc2c(F)cccc2Cl)cn1", "target": "TEC", "observed": "enzyme activity", "mode": "inhibitor", "concentration": "10 µM", "measurement": "remaining activity", "result": "91.1%"}
{"SMILES": "CC(=O)C1=C(C)N(c2cccc(C(F)(F)F)c2)C(=O)N[C@@H]1c1ccc(C#N)nc1", "target": "TEC", "observed": "binding", "method": "competition with immobilised ligand", "concentration": "1 µM", "measurement": "remaining binding", "result": "100%"}
{"SMILES": "CC(C)[C@H](NC(=O)c1cc(-c2cnn3cc(-c4ccc(OCCN5CCCCC5)cc4)cnc23)cs1)C(F)(F)F", "target": "TEC", "observed": "enzyme activity", "mode": "inhibitor", "method": "radiometric", "concentration": "15 nM", "measurement": "inhibition", "result": "0%"}
{"SMILES": "c1nc2c(Nc3ccc4c(c3)OCCO4)nc(Nc3ccc4c(c3)OCCO4)nc2[nH]1", "target": "TEC", "observed": "enzyme activity", "mode": "inhibitor", "concentration": "10 µM", "measurement": "activity vs control", "result": "2.5%"}
{"SMILES": "O=C(O)c1cc(-c2ccc(C3CCNCC3)cc2)c2ccc(-c3ccc(C(F)(F)F)cc3)cc2c1", "target": "TEC", "observed": "cell-free assay", "method": "competition with immobilised ligand", "concentration": "1 µM", "measurement": "remaining binding", "result": "100%"}
